Compound activity from PubChem.
Rows were chosen to be rich in hits. Some 1.7% of all compounds tested hit in one or more screens of this group.
Rce1 inh = blocks yeast Ras-converting enzyme | yeast membranes, quenched prenylated peptide cleavage fluorescence | AID 2563 | hit rate 0.27% among 290,000 | calls only | Q03530;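 active = fall in fluorescence gain of 50% or more versus controls, with final raw signal at or below 3038400; inconclusive = same 50% fall but final raw signal above 3038400; inactive = fall in fluorescence gain under 50%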;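 also: plate controls were neutral control wells for no effect and wells lacking membranes for full effect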
Target sequence (Q03530 whole entry, looked up): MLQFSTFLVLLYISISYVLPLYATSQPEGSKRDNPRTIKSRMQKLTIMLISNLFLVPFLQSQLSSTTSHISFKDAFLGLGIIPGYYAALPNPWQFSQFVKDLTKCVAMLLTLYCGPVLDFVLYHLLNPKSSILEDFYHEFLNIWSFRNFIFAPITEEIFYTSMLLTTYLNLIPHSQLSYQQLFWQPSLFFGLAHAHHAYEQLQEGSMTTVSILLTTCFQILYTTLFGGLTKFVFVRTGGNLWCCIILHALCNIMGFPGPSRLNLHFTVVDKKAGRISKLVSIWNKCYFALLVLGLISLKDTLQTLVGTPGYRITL
ARNT TACC3 PPI = ARNT/TACC3 interaction disruption; hit rate 0.66% among 390,000; inhibition, % at 9.99 µM; Q9Y6A5; AlphaScreen His-ARNT PAS-B/GST-TACC3 binding, luminescence; TACC3 fragment carries E629A point mutation;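 active = mean inhibition of replicates at least 50% and at least half of replicates each reaching 50%; inconclusive = half or more replicates reach 50% but mean below 50%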;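 also: 0% = complete ARNT plus TACC3 wells and 100% = ARNT alone without TACC3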
CAL PDZ FP-1 = blocks peptide binding to human CAL PDZ domain; Q9HD26; purified CAL PDZ, TMR-peptide fluorescence polarization, 1 h; inhibition, % at 20 µM; hit rate 0.02% among 330,000;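 active = highest replicate inhibition of at least 40%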;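 also: plate controls were DMSO neutral control wells for no effect and unlabeled competitor peptide control wells for full effect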
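material = purified tagged CAL PDZ domain construct (CerCALP) | compound dosing = 20 µM, one dose | times = 1 h at RT | measured by = fluorescence polarization from S- and P-plane intensities, G-factor corrected | read-out = inhibition from polarization loss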
CAL PDZ FP-2 = blocks peptide binding to the human CAL PDZ domain; purified CAL PDZ, TMR-peptide fluorescence polarization, 1 h; hit rate 0.92% among 300,000; Q9HD26; inhibition, % at 24.9 µM;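 active = mean inhibition of at least 30% with at least half of replicates also reaching 30%; inconclusive = no clear call, values can overlap the other calls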;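 also: 0% = DMSO neutral control and 100% = excess unlabeled competitor peptide PRC23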
AI-2 QS mod = Vibrio harveyi AI-2 quorum sensing modulation; Vibrio harveyi JMH597 AI-2 luminescence/OD600 ratio, 9 h; active compounds read low; strain lacks LuxN and CqsS sensors; 0 = neutral-control median; activity change, % at 7.5 µM; hit rate 0.4% among 300,000; in the data active = activity change below about -75%, passing the limit was not always enough; inconclusive = no clear call, values can overlap the other calls;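 also: luminescence divided by OD600 gain over 9 h not by final OD600 alone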
JMH597 growth rt = retest: blocks Vibrio harveyi JMH597 growth | shares compounds with AI-2 QS mod | OD600 absorbance, 9 h; lacks LuxN and CqsS sensors | growth inhibition, % at 7.5 µM | hit rate 1% among 750 | AID 2726;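 active = every replicate shows growth inhibition above 50%; inconclusive = at least half, but not all, replicates pass that cutoff; inactive = fewer than half of replicates pass it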
BB721 const-QS lum = retest counter-screen: lowers luminescence of constitutive-QS Vibrio harveyi BB721; 9 h; inhibition, % at 7.5 µM; shares compounds with AI-2 QS mod; hit rate 95% among 750;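 active = inhibition above about 80% in every replicate, not just on average, limit read from the data; inconclusive = at least half of replicates past the limit, but not all; inactive = fewer than half of replicates past the limit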
BB721 growth = retest Vibrio harveyi BB721 growth inhibition; shares compounds with AI-2 QS mod; OD600 absorbance, 9 h; growth inhibition, % at 7.5 µM; hit rate 3% among 750;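 active = every replicate shows growth inhibition above 50%; inconclusive = at least half but not all replicates above 50% inhibition; inactive = under half of replicates above 50% inhibition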
AI-2 QS JMH597 = Vibrio harveyi AI-2 signaling luminescence modulation – JMH597 strain, confirmation | AID 2736 | Vibrio harveyi JMH597 AI-2 quorum sensing luminescence, 9 h; luxN and CqsS knockout, AI-2 only | shares compounds with AI-2 QS mod | inhibition, % at 7.5 µM | hit rate 97% among 750;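 active = every replicate shows more than 75% inhibition of signal versus neutral control wells; inconclusive = half to three quarters of replicates exceed 75% inhibition; inactive = fewer than half of replicates exceed 75% inhibition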
* = called active by the depositor; i = inactive; ? = inconclusive; · = no result given.

SMILES	Rce1 inh	ARNT TACC3 PPI	CAL PDZ FP-1	CAL PDZ FP-2	AI-2 QS mod	JMH597 growth rt	BB721 const-QS lum	BB721 growth	AI-2 QS JMH597
Oc1ccc(Br)cc1CNc1cnc2ccccc2c1	i	-2	-1	-2	-97*	19	99*	6	100*
COc1ccc(CNC(=S)Nc2cccc(C)c2)cc1	i	0	-1	-2	-51	·	·	·	·
Cc1cc(N2CCN(C(=O)c3ccco3)CC2)c2ccccc2n1	i	2	0	-1	1	·	·	·	·
COc1ccc(NC(=O)c2c(NC(=O)CNCc3ccco3)sc3c2CCC3)cc1	i	-9	·	-2	-5	·	·	·	·
Cc1ccc(NC(=O)CCc2ccc(C)o2)cc1	i	-1	-1	-1	?	23	87*	2	92*
COC(=O)c1cccc(NC(=O)Cn2nnc3ccccc32)c1	i	-4	-3	-3	-84*	12	90*	8	93*
O=c1oc2ccccc2cc1NCc1ccccc1O	i	·	0	0	-94*	14	97*	15	98*
c1ccc(OCCSc2nc3ccccc3o2)cc1	i	-5	0	0	-80*	27	94*	7	96*
CC(C)(C)C(=O)Cn1nnc(-c2ccc(C(F)(F)F)cc2)n1	i	-5	0	1	-80*	-30	90*	-1	93*
C/C(CC(=O)Nc1ccc(Br)cc1)=N\NC(=O)Cc1csc(N)n1	i	1	-1	1	21	·	·	·	·
CCCNC(=O)Nc1ccc2c(c1)C(=O)N(C)[C@H]1CC[C@H](CC(=O)Nc3cccc(F)c3)O[C@@H]1CO2	·	-1	·	·	·	·	·	·	·
Nc1nc(-c2ccc(Cl)cc2)nn1C(=O)c1ccco1	i	-7	0	-1	13	·	·	·	·
Cc1ccc(CNC(=O)C2CCN(S(=O)(=O)c3cccnc3)CC2)cc1	i	-4	-1	-1	?	29	93*	8	95*
O=C(CN1C(=O)c2ccccc2C1=O)Nc1ccc(-c2nc3ccccc3o2)cc1	i	-8	·	-9	-92*	-33	87*	-38	93*
O=C(Cc1ccc(Cl)cc1)N/N=C/c1ccncc1	i	1	-1	-6	-81*	-25	92*	6	92*
Cc1nn(-c2ccccc2)c2c1C(c1ccncc1)C(C#N)=C(N)O2 (centres undefined)	i	10	-1	1	-9	·	·	·	·
OCC1(Cc2ccc(Cl)cc2)CCN(Cc2ccc3nsnc3c2)CC1	i	2	-1	-6	21	·	·	·	·
COc1cccc(-c2nnc(NC(=O)CCS(=O)(=O)c3ccc(C)cc3)o2)c1	i	10	-2	-6	18	·	·	·	·
O=C1CN(C(=O)CSc2nnc3ccccn23)c2ccccc2N1	i	-18	0	-6	24	·	·	·	·
COc1ccc(NC(=O)CCC2CCCC2)cc1OC	i	-4	-1	-2	7	·	·	·	·
O=C(NCc1cccs1)C(=O)c1c[nH]c2ccccc12	i	-8	-2	4	-92*	20	97*	-1	98*
CCc1ccc2nc3n[nH]c(N)c3cc2c1	i	-2	0	-1	8	·	·	·	·
O=C(NC1CCCCC1)c1cc(-c2ccc(F)cc2)on1	i	-4	-3	-1	24	·	·	·	·
O=C(CSc1nnc(-c2cccc(S(=O)(=O)N3CCCC3)c2)n1-c1ccccc1)Nc1cccc(C(=O)O)c1	i	-29	-1	-2	10	·	·	·	·
CCOc1ccc(Cn2c(=O)sc3ccccc32)cc1	i	2	2	-1	18	·	·	·	·
SMILES	Rce1 inh	ARNT TACC3 PPI	CAL PDZ FP-1	CAL PDZ FP-2	AI-2 QS mod	JMH597 growth rt	BB721 const-QS lum	BB721 growth	AI-2 QS JMH597
Cc1nnc(NC(=O)Cn2nc(C)c3ccccc3c2=O)s1	i	-2	1	-3	-90*	-8	98*	-15	99*
CC(C)c1nnc(NC(=O)CCN2C(=O)c3ccccc3C2=O)s1	i	-3	-1	-2	-83*	-9	95*	5	96*
Cc1onc(-c2ccccc2Cl)c1C(=O)NC(=S)Nc1ccccc1F	i	·	-1	-5	13	·	·	·	·
O=C(Cc1ccccc1F)Nc1ccc(SC(F)F)cc1	i	·	-3	0	-83*	23	94*	26	94*
COc1ccc(Cc2nc(-c3cccc(C)c3)no2)cc1	i	-19	-3	3	-80*	3	94*	-259	96*
CO/N=C\CC(=O)Nc1ccc(Oc2ccccc2)cc1	i	-3	0	-1	-80*	12	84*	-3	91*
CN(C)c1cccc(C(=O)OCC(=O)N(Cc2ccccc2)C2CCS(=O)(=O)C2)c1 (centres undefined)	i	1	-1	0	2	·	·	·	·
Cc1ccc(CNC(=O)CCNS(=O)(=O)c2ccc3c(c2)c(=O)n(C)c(=O)n3C)cc1	i	8	-2	·	27	·	·	·	·
O=C(Cc1ccc(Cl)cc1)N/N=C/c1cccc(O)c1	i	-3	-1	-2	-95*	12	97*	1	98*
COc1ccc(N=C2SCC(c3ccccc3)=NN2C)cc1	·	7	0	-2	-87*	51	90*	146	95*
CCOC(=O)CCC(=O)NNC(=O)c1ccc(NC(=O)c2ccccc2)cc1	i	-5	-1	·	23	·	·	·	·
Cc1ccccc1-c1nnc(SCc2ccccc2)o1	i	-7	-2	4	-96*	11	99*	8	99*
O=C(Nc1nnc(-c2ccccn2)o1)c1cccc(Cl)c1	i	52*	-2	-1	68	·	·	·	·
CCn1c(Cc2ccccc2)nnc1SCC(=O)Nc1ccc(OC)cc1	i	-3	·	0	6	·	·	·	·
CC(C)(C)c1ccc(C(=O)N2CCN(Cc3ccccc3)CC2)cc1	i	-49	-1	-1	-9	·	·	·	·
COc1ccc(S(=O)(=O)N2CCCCCC2)cc1C(=O)NC1(C)CCS(=O)(=O)C1 (centres undefined)	i	2	-2	-1	19	·	·	·	·
O=[N+]([O-])c1ccc(NC2CCCC2)cc1	i	2	-2	1	-83*	28	93*	20	94*
Cc1cccc2cc(C3CC(c4cccs4)=NN3S(C)(=O)=O)c(Cl)nc12 (centres undefined)	i	-5	-2	8	25	·	·	·	·
O=C(CCC(=O)c1ccc(Br)cc1)Nc1cccnc1	i	-15	-1	-3	13	·	·	·	·
Cc1cc(NS(=O)(=O)c2ccc(NC(=O)COc3ccc(Cl)cc3)cc2)no1	i	-4	-1	-3	-87*	16	93*	14	91*
